Published values of several laboratories.
Compare with care: the assays were run in different laboratories.
Target: Mitogen-activated protein kinase kinase kinase 11 (MAP3K11, Homo sapiens, UniProt Q16584)

Structure (SMILES)	effect on	mode	technique	concentration	quantity	value
N#CC1(c2ccccn2)CCN(Cc2cc(C(=O)O)c(=O)n3ccccc23)CC1	cell-free assay		competition with immobilised ligand	1 µM	remaining binding	100%
Cn1cc(-c2cc(F)cc(N3CCn4c(cc5c4CCCC5)C3=O)c2CO)cc(Nc2ccc(N3CCN(C4COC4)CC3)cn2)c1=O	enzyme activity	inhibitor		0.1 µM	inhibition	0%
Cn1cncc1[C@](O)(COc1ccc(C#N)cc1-c1ccc(OC(F)(F)F)cc1)c1ccc(C#N)cc1	cell-free assay		competition with immobilised ligand	1 µM	remaining binding	86%
Nc1ncc(-c2nc(N3CCOCC3)nc(N3CCOCC3)n2)c(C(F)F)n1	binding		competition with immobilised ligand	10 µM	remaining binding	47%
CC(C)(C)c1cc(C=C(C#N)C#N)cc(Br)c1O	enzyme activity	inhibitor		0.5 µM	remaining activity	97.4%
COc1ncccc1-c1cnn2ccc(N3CCN(C(=O)OC(C)C)CC3)nc12	binding		competition with immobilised ligand	1 µM	remaining binding	76%
Cn1cc(-c2cccc(N3CCc4c(sc5c4CC(C)(C)C5)C3=O)c2CO)cc(Nc2ccncn2)c1=O	enzyme activity	inhibitor		1 µM	inhibition	-4%
Cc1nn(C)cc1-c1nc2c(N3CCN(Cc4ccc(Cl)cc4)CC3)c(Cl)cnc2[nH]1	binding		competition with immobilised ligand	1 µM	remaining binding	9.8%
O=c1[nH]c2ccccc2n1C1CCN(Cc2ccc(-c3[nH]c4cc5ncnc5cc4nc3-c3ccccc3)cc2)CC1	cell-free assay			0.5 µM	remaining signal	94.6%
